Laboratory results taken from ChEMBL document CHEMBL4265871, “Novel alkylated azoles as potent antifungals” (Eur J Med Chem, 2017).
In brackets after ≈: the same amount, converted by molar mass.

Experiments:
Candida albicans [1] = test: Antifungal activity against Candida albicans ATCC 10231 incubated for 48 hrs by modified CLSI M27-A3 protocol based method; format: functional; conditions: ATCC 10231, 48 h
Summary of the method: (§1)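 For C. albicans ATCC 10231, C. krusei ATCC 6258 and C. parapsilosis ATCC 22019, MIC-0 was read, meaning complete growth inhibition. For azole controls, MIC-2 (50% growth inhibition) was reported instead. Caspofungin and voriconazole were tested here; other controls came from earlier work.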

Candida albicans [2] = test: Antifungal activity against Candida albicans ATCC 64124 incubated for 48 hrs by modified CLSI M27-A3 protocol based method; format: functional; conditions: ATCC 64124, 48 h
Candida albicans [3] = test: Antifungal activity against ITC and FLC-susceptible Candida albicans ATCC MYA-2876 incubated for 48 hrs by modified CLSI M27-A3 protocol based method; format: functional; conditions: ATCC MYA-2876, 48 h
Summary of the method: (§2)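 Because these Candida strains show trailing growth, MIC-2 was read, meaning 50% growth inhibition. Caspofungin and voriconazole were tested here; other controls came from earlier work.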

Candida albicans [4] = test: Antifungal activity against ITC and FLC-resistant Candida albicans ATCC MYA-90819 incubated for 48 hrs by modified CLSI M27-A3 protocol based method; format: functional; conditions: ATCC MYA-90819, 48 h
Candida albicans [5] = test: Antifungal activity against ITC and FLC-susceptible Candida albicans ATCC MYA-2310 incubated for 48 hrs by modified CLSI M27-A3 protocol based method; format: functional; conditions: ATCC MYA-2310, 48 h
Candida albicans [6] = test: Antifungal activity against ITC and FLC-resistant Candida albicans ATCC 1237 incubated for 48 hrs by modified CLSI M27-A3 protocol based method; format: functional; conditions: ATCC 1237, 48 h; summary of the method: as §2
Candida albicans [7] = test: Antifungal activity against ITC and FLC-resistant Candida albicans ATCC MYA-1003 incubated for 48 hrs by modified CLSI M27-A3 protocol based method; format: functional; conditions: ATCC MYA-1003, 48 h; summary of the method: as §2
Nakaseomyces glabratus = test: Antifungal activity against Candida glabrata ATCC 2001 incubated for 48 hrs by modified CLSI M27-A3 protocol based method; format: functional; conditions: ATCC 2001, 48 h
Pichia kudriavzevii = test: Antifungal activity against Candida krusei ATCC 6258 incubated for 48 hrs by modified CLSI M27-A3 protocol based method; format: functional; conditions: ATCC 6258, 48 h; summary of the method: as §1
Candida parapsilosis = test: Antifungal activity against Candida parapsilosis ATCC 22019 incubated for 48 hrs by modified CLSI M27-A3 protocol based method; format: functional; conditions: Lodderomyces parapsilosis, ATCC 22019, 48 h; summary of the method: as §1
Aspergillus flavus = test: Antifungal activity against Aspergillus flavus ATCC MYA-3631 incubated for 48 hrs by CLSI M38-A2 protocol based method; format: functional; conditions: ATCC MYA-3631, 48 h
Aspergillus nidulans = test: Antifungal activity against Aspergillus nidulans ATCC 38163 incubated for 48 hrs by CLSI M38-A2 protocol based method; format: functional; conditions: ATCC 38163, 48 h
Aspergillus terreus = test: Antifungal activity against Aspergillus terreus ATCC MYA-3633 incubated for 48 hrs by CLSI M38-A2 protocol based method; format: functional; conditions: ATCC MYA-3633, 48 h
[8] = Toxicity in human A549 cells assessed as reduction in cell viability incubated for 24 hrs by resazurin dye based assay
Summary of the method: (§3)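 Toxicity tested in the nucleated lines A549 and BEAS-2B to give EC50 values. Selectivity index is EC50 against the mammalian line divided by the MIC against a given fungal strain.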

[9] = Toxicity in human BEAS2B cells assessed as reduction in cell viability incubated for 24 hrs by resazurin dye based assay; conditions: BEAS-2B cells; summary of the method: as §3
[10] = Selectivity index, ratio of EC50 for toxicity in human BEAS2B cells to MIC50 for antifungal activity against Candida albicans ATCC 64124; format: cell-based; conditions: BEAS-2B cells, read-out: Selectivity Index
Summary of the method: (§4)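 Selectivity index is the EC50 against the mammalian line (A549 or BEAS-2B) divided by the MIC against the given fungal strain.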

[11] = Selectivity index, ratio of EC50 for toxicity in human A549 cells to MIC50 for antifungal activity against Candida albicans ATCC 64124; format: cell-based; conditions: read-out: Selectivity Index; summary of the method: as §4
[12] = Selectivity index, ratio of EC50 for toxicity in human A549 cells to MIC50 for antifungal activity against ITC and FLC-susceptible Candida albicans ATCC MYA-2876; format: cell-based; conditions: read-out: Selectivity Index; summary of the method: as §4
[13] = Selectivity index, ratio of EC50 for toxicity in human BEAS2B cells to MIC50 for antifungal activity against ITC and FLC-susceptible Candida albicans ATCC MYA-2876; format: cell-based; conditions: BEAS-2B cells, read-out: Selectivity Index
Summary of the method: (§5)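 Ratio of the compound's EC50 against BEAS-2B cells to its MIC against the named C. albicans strain. […] For C. albicans strains other than ATCC 10231, trailing growth meant MIC-2 was taken, meaning 50% growth inhibition.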

[14] = Selectivity index, ratio of EC50 for toxicity in human A549 cells to MIC50 for antifungal activity against ITC and FLC-resistant Candida albicans ATCC MYA-90819; format: cell-based; conditions: read-out: Selectivity Index; summary of the method: as §4
[15] = Selectivity index, ratio of EC50 for toxicity in human BEAS2B cells to MIC50 for antifungal activity against ITC and FLC-resistant Candida albicans ATCC MYA-90819; format: cell-based; conditions: BEAS-2B cells, read-out: Selectivity Index; summary of the method: as §5
[16] = Selectivity index, ratio of EC50 for toxicity in human A549 cells to MIC50 for antifungal activity against ITC and FLC-susceptible Candida albicans ATCC MYA-2310; format: cell-based; conditions: read-out: Selectivity Index; summary of the method: as §4
[17] = Selectivity index, ratio of EC50 for toxicity in human BEAS2B cells to MIC50 for antifungal activity against ITC and FLC-susceptible Candida albicans ATCC MYA-2310; format: cell-based; conditions: BEAS-2B cells, read-out: Selectivity Index; summary of the method: as §5
[18] = Selectivity index, ratio of EC50 for toxicity in human A549 cells to MIC50 for antifungal activity against ITC and FLC-resistant Candida albicans ATCC 1237; format: cell-based; conditions: read-out: Selectivity Index; summary of the method: as §4
[19] = Selectivity index, ratio of EC50 for toxicity in human BEAS2B cells to MIC50 for antifungal activity against ITC and FLC-resistant Candida albicans ATCC 1237; format: cell-based; conditions: BEAS-2B cells, read-out: Selectivity Index; summary of the method: as §4
[20] = Selectivity index, ratio of EC50 for toxicity in human A549 cells to MIC50 for antifungal activity against ITC and FLC-resistant Candida albicans ATCC MYA-1003; format: cell-based; conditions: read-out: Selectivity Index; summary of the method: as §4
[21] = Selectivity index, ratio of EC50 for toxicity in human BEAS2B cells to MIC50 for antifungal activity against ITC and FLC-resistant Candida albicans ATCC MYA-1003; format: cell-based; conditions: BEAS-2B cells, read-out: Selectivity Index; summary of the method: as §4
[22] = Selectivity index, ratio of EC50 for toxicity in human A549 cells to MIC50 for antifungal activity against Candida glabrata ATCC 2001; format: cell-based; conditions: read-out: Selectivity Index; summary of the method: as §4
[23] = Selectivity index, ratio of EC50 for toxicity in human BEAS2B cells to MIC50 for antifungal activity against Candida glabrata ATCC 2001; format: cell-based; conditions: BEAS-2B cells, read-out: Selectivity Index; summary of the method: as §4
[24] = Selectivity index, ratio of EC50 for toxicity in human A549 cells to MIC50 for antifungal activity against Candida albicans ATCC 10231; format: cell-based; conditions: read-out: Selectivity Index; summary of the method: as §4
[25] = Selectivity index, ratio of EC50 for toxicity in human BEAS2B cells to MIC50 for antifungal activity against Candida albicans ATCC 10231; format: cell-based; conditions: BEAS-2B cells, read-out: Selectivity Index; summary of the method: as §4
[26] = Selectivity index, ratio of EC50 for toxicity in human A549 cells to MIC50 for antifungal activity against Candida krusei ATCC 6258; format: cell-based; conditions: read-out: Selectivity Index; summary of the method: as §4
[27] = Selectivity index, ratio of EC50 for toxicity in human BEAS2B cells to MIC50 for antifungal activity against Candida krusei ATCC 6258; format: cell-based; conditions: BEAS-2B cells, read-out: Selectivity Index; summary of the method: as §4
[28] = Selectivity index, ratio of EC50 for toxicity in human A549 cells to MIC50 for antifungal activity against Aspergillus flavus ATCC MYA-3631; format: cell-based; conditions: read-out: Selectivity Index; summary of the method: as §4
[29] = Selectivity index, ratio of EC50 for toxicity in human BEAS2B cells to MIC50 for antifungal activity against Aspergillus flavus ATCC MYA-3631; format: cell-based; conditions: read-out: Selectivity Index; summary of the method: as §4
[30] = Selectivity index, ratio of EC50 for toxicity in human A549 cells to MIC50 for antifungal activity against Aspergillus nidulans ATCC 38163; format: cell-based; conditions: read-out: Selectivity Index; summary of the method: as §4
[31] = Selectivity index, ratio of EC50 for toxicity in human BEAS2B cells to MIC50 for antifungal activity against Aspergillus nidulans ATCC 38163; format: cell-based; conditions: read-out: Selectivity Index; summary of the method: as §4
[32] = Selectivity index, ratio of EC50 for toxicity in human A549 cells to MIC50 for antifungal activity against Aspergillus terreus ATCC MYA-3633; format: cell-based; conditions: read-out: Selectivity Index; summary of the method: as §4
[33] = Selectivity index, ratio of EC50 for toxicity in human BEAS2B cells to MIC50 for antifungal activity against Aspergillus terreus ATCC MYA-3633; format: cell-based; conditions: read-out: Selectivity Index; summary of the method: as §4

SMILES: CC[C@@H]([C@H](C)O)n1ncn(-c2ccc(N3CCN(c4ccc(OC[C@@H]5CO[C@@](Cn6cncn6)(c6ccc(F)cc6F)C5)cc4)CC3)cc2)c1=O [POSACONAZOLE]
- MIC50 (Candida albicans [1]): 0.71 µM (≈ 0.498 µg/mL)
- MIC50 (Candida albicans [2]): > 89.2 µM
- MIC50 (Candida albicans [3]): 11.1 µM (≈ 7.78 µg/mL)
- MIC50 (Candida albicans [4]): 44.7 µM (≈ 31.3 µg/mL)
- MIC50 (Candida albicans [5]): 44.7 µM (≈ 31.3 µg/mL)
- MIC50 (Candida albicans [6]): 22.3 µM (≈ 15.6 µg/mL)
- MIC50 (Candida albicans [7]): 22.3 µM (≈ 15.6 µg/mL)
- MIC50 (Nakaseomyces glabratus): 0.17 µM (≈ 0.119 µg/mL)
- MIC50 (Pichia kudriavzevii): 0.09 µM (≈ 0.0631 µg/mL)
- MIC50 (Candida parapsilosis): < 0.04 µM
- MIC50 (Aspergillus flavus): 0.34 µM (≈ 0.238 µg/mL)
- MIC50 (Aspergillus nidulans): 0.28 µM (≈ 0.196 µg/mL)
- MIC50 (Aspergillus terreus): 0.68 µM (≈ 0.477 µg/mL)
- EC50 at 24 h [8]: 37 µg/mL (≈ 52.8 µM)
- EC50 at 24 h [9]: 26 µg/mL (≈ 37.1 µM)
- selectivity ratio [10]: 0.4
- selectivity ratio [11]: 1
- selectivity ratio [12]: 5
- selectivity ratio [13]: 3
- selectivity ratio [14]: 1
- selectivity ratio [15]: 1
- selectivity ratio [16]: 1
- selectivity ratio [17]: 1
- selectivity ratio [18]: 2
- selectivity ratio [19]: 2
- selectivity ratio [20]: 2
- selectivity ratio [21]: 2
- selectivity ratio [22]: 308
- selectivity ratio [23]: 217
- selectivity ratio [24]: 74
- selectivity ratio [25]: 52
- selectivity ratio [26]: 617 to 1230
- selectivity ratio [27]: 433 to 867
- selectivity ratio [28]: 154
- selectivity ratio [29]: 108
- selectivity ratio [30]: 190
- selectivity ratio [31]: 133
- selectivity ratio [32]: 77
- selectivity ratio [33]: 54
